# Source: PubChem BioAssay (several laboratories)
# An excerpt weighted towards active compounds, which were near 1% of everything screened.
# Furin inhibitor = human furin inhibitors, primary screen, biochemical, fluorescence intensity | inhibition, % at 20 µM or 30 µM | actives 0.061% (n = 220,000) | P09958 | AID 463115, 2010 | purified furin, fluorogenic substrate cleavage; in the data active = inhibition above about 25%
# KLK5 inh = human KLK5 protease inhibitors, primary screen, biochemical, 1536-well; actives 0.59% (n = 210,000); AID 873, 2007; inhibition, % at 5 µM; recombinant hK5, fluorogenic AMC substrate cleavage;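 active = inhibition of 40% or more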;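 also: 0% = enzyme controls without compound and 100% = no-enzyme blanks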
# Target sequence (Q9Y337 67-293 limits assumed): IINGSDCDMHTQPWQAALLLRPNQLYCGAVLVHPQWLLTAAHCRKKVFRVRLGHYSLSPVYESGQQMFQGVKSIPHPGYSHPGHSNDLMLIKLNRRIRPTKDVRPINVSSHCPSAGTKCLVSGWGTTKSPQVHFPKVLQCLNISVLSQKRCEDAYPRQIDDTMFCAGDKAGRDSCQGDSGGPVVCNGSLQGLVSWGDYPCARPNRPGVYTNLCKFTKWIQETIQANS
# FXIIa inh = human FXIIa protease inhibitors, primary screen, biochemical, 1536-well. Coagulation factor XII (Homo sapiens), P00748. purified FXIIa, Boc-QGR-AMC fluorogenic substrate, 2 h. inhibition, % at 5 µM. actives 0.3% (n = 220,000). AID 800, 2007; in the data active = inhibition above about 40%;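 also: 0% = enzyme with no compound and 100% = blank without enzyme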
# HSV augment = enhancers of HSV replication in host cells, fold increase, host cell viability; actives 0.005% (n = 220,000); maximum fold increase; HSV replication augmentation in cells; in the data active = maximum fold increase above about 1.5; inconclusive = no clear call, values can overlap the other calls; tested in PC3 cells
# Thrombin inh = human alpha-thrombin inhibitors, primary screen, counter-screen for coagulation protease inhibitor project, biochemical, 1536-well, fluorogenic AMC substrate; actives 0.26% (n = 220,000); Prothrombin (Homo sapiens), P00734; Boc-VPR-AMC fluorogenic substrate cleavage; AID 1046, 2008; inhibition, % at 5 µM;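 active = inhibition at or above 40%; inactive = inhibition below 40%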;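 also: 0% = enzyme with no compound and 100% = wells without enzyme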
#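 System: Human alpha-thrombin protein | Medium: pH 7.5 Tris (50 mM) with NaCl 150 mM, Tween 20 0.05% | Times: Enzyme reaction carried out at room temperature | Detection: AMC fluorescence, 355/460 nm | Evaluation: Percent inhibition scaled between no-compound controls and no-enzyme blanks | Benchmarks: Enzyme without compound as high, wells lacking enzyme as low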
# FXIa inh = human FXIa protease inhibitors, primary screen, biochemical, 1536-well. AID 798, 2007. inhibition, % at 5 µM. Coagulation factor XI (Homo sapiens), P03951. purified FXIa, Boc-Glu-Ala-Arg-AMC fluorogenic substrate. actives 0.14% (n = 220,000);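 active = inhibition of at least 40%; inactive = inhibition below 40%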;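 also: fluorescence of freed AMC excited at 355 nm; 0% = enzyme without compound and 100% = no enzyme blank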
# * marks the source's active call; other numbers are inactive results; i = inactive; ? = inconclusive; · = not tested or not shown.
SMILES,Furin inhibitor,KLK5 inh,FXIIa inh,HSV augment,Thrombin inh,FXIa inh
CC(C)c1nnc(NC(=O)c2cnccn2)s1,-4,37,25,i,41*,15
O=C(NCc1cccnc1)C(=O)C1C(=O)Nc2ccccc21 (centres undefined),-10,41*,2,i,-3,-2
CC(Sc1nnc(-c2cc3ccccc3o2)n1-c1ccccc1)C(=O)O (centres undefined),-6,-16,-1,i,47*,-11
CC1(C)c2[nH]c3ccccc3c2C[C@@H]2C(=O)N(c3ccc(F)cc3F)C(=O)N21,·,·,·,i,·,·
CCN1CCN(c2cc(C(C)C)nc3c(-c4ccccc4)c(C)nn23)CC1,-6,1,3,i,-1,1
CCOc1ccc(NC(=O)CN2C(=O)CSC(C)C2=O)cc1 (centres undefined),-19,-7,2,i,-29,-8
CC1CN(C(=O)c2cccn(Cc3c(Cl)cccc3Cl)c2=O)CC(C)O1 (centres undefined),-17,-22,3,i,2,-2
Cc1ccc(Cn2nc(C)c(NC(=O)c3nn(C)cc3Cl)c2C)cc1,25*,-8,13,i,4,7
COc1ccc(OC)c(NC(=O)C2CCCN(S(=O)(=O)c3cccc4cccnc34)C2)c1 (centres undefined),-36,57*,14,i,23,15
O=C(COc1cc(Cl)c(Cl)cc1Cl)N1CCN(c2ccccn2)CC1,-3,24,29,i,54*,32
COc1cc(/C=C/C(=O)OCc2c(C)noc2C)ccc1OC(F)F,9,54*,35,i,13,39
COc1cc2c(cc1OC)C1(CCCC1)CNC2c1cccc([N+](=O)[O-])c1 (centres undefined),-14,·,6,i,-5,-3
COCCCNCC(O)C(F)(F)F (centres undefined),-14,-5,9,i,0,2
CCOC(=O)Cc1csc(NC(=O)c2sc3nc4ccc(CC)cc4cc3c2N)n1,-28,91*,21,?,24,43*
Nc1nc(-c2ccc(F)cc2)cc(C(F)(F)F)n1,-24,4,17,i,0,7
O=C(Nc1scc(-c2ccccc2)c1C(=O)O)c1ccco1,3,59*,26,i,50*,11
COc1ccc(OC)c(NC(=O)CC2C(=O)NCCN2C(=O)Nc2cccc(Cl)c2)c1 (centres undefined),-10,31,45*,i,23,10
COc1ccc(COCC(O)CN2CCOCC2)cc1OC (centres undefined),-9,0,3,i,-17,5
O=C(COC(=O)CCC(=O)c1cccs1)Nc1ccccc1[N+](=O)[O-],-25,6,3,i,42*,-1
COc1ccccc1-c1nnc(SCC(=O)O)n1-c1ccc(C)cc1,-26,-4,8,i,-8,-2
O=c1c2[nH]c3cccc(Cl)c3c2ncn1CC1CCCO1 (centres undefined),-15,1,11,i,2,2
O=C(NN=C1CCCC1)c1ccc([N+](=O)[O-])cc1,-5,1,8,i,-8,0
Clc1ccc(-c2ccc(SCc3ccccn3)nn2)cc1,2,43*,22,i,16,12
COc1ccc2[nH]c(C(=O)O)c(CCN3C(=O)c4cccc([N+](=O)[O-])c4C3=O)c2c1,-17,-2,4,i,0,10
Cc1cc(C)nc(NS(=O)(=O)c2ccc(NC(=O)C3CC(=O)N(c4ccccc4)C3)cc2)n1 (centres undefined),-1,60*,31,i,34,12
CNC(=O)N(C1=NCCCCC1)c1ccc(Br)cc1,-27,-8,1,i,-5,4
COc1cc(COCC(O)CN2CCOCC2)cc(OC)c1OC (centres undefined),-7,-7,45*,i,-8,9
